Each block holds one molecule with its values, some of them ahead of it. The source made the active and inactive calls. The rule behind the calls is not given here.
Assays:
Type in all cases: functional
[1] = organism: Rattus norvegicus; test: Ability of compound at 10 uM for current activation in the absence of GABA in cultured postnatal rat hippocampal neurons using whole-cell patch clamp method; NR=No response
Outline: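 Whole-cell voltage clamp at -60 mV and ~22 °C in rat hippocampal cultures (postnatal pups, 3-10 days in vitro), with a CsCl-based pipette solution at pH 7.3. Compound alone, without GABA, was pressure-ejected for 200 ms (DMSO <0.2% final). The peak directly gated current was compared with the same cell's response to 1 μM GABA alone. N = cells.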

[2] = organism: Rattus norvegicus; test: Ability of compound at 1 uM to potentiate GABA-mediated currents in cultured postnatal rat hippocampal neurons using whole-cell patch clamp method; NR=No response
Outline: (§1)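 Cultured postnatal rat hippocampal neurons (pups 1-2 days old, 3-10 days in vitro) were whole-cell voltage-clamped at -60 mV and room temperature (~22 °C), with a CsCl/HEPES/EGTA pipette solution at pH 7.3. Compound plus 1 μM GABA was pressure-ejected for 200 ms, with DMSO <0.2% final. Peak current was normalized to 1 μM GABA alone on the same cell (100% = no change). N = cells.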

[3] = organism: Rattus norvegicus; test: Ability of compound at 10 uM for current activation in the absence of GABA in cultured postnatal rat hippocampal neurons using whole-cell patch clamp method
Outline: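 Whole-cell voltage clamp at -60 mV, room temperature (~22 °C), on hippocampal neurons cultured 3-10 days from 1-2 day old albino rat pups. Pipette solution is CsCl-based, pH 7.3. Compound is applied at 10 µM in the absence of GABA (DMSO stock, final DMSO <0.2%) by 200 ms pressure ejection. Peak gated current is compared with the same cell's 1 µM GABA response. N = cells.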

[4] = organism: Rattus norvegicus; test: Ability of compound at 1 uM to potentiate GABA-mediated currents in cultured postnatal rat hippocampal neurons using whole-cell patch clamp method; outline: as §1
[5] = organism: Rattus norvegicus; test: Ability of compound at 1 uM for current activation in the absence of GABA in cultured postnatal rat hippocampal neurons using whole-cell patch clamp method
[6] = organism: Rattus norvegicus; test: Effective concentration against current mediated by 1 uM GABA in cultured rat hippocampal neurons
[7] = organism: Rattus norvegicus; test: Ability of compound at 10 uM to potentiate GABA-mediated currents in cultured postnatal rat hippocampal neurons using whole-cell patch clamp method; outline: as §1
[8] = organism: Rattus norvegicus; test: Ability of compound at 1 uM for current activation in the absence of GABA in cultured postnatal rat hippocampal neurons using whole-cell patch clamp method; NR=No response

Compound: C[C@]12CCC3C[C@H](CCO)CCC3C1CC[C@H]2C#N (some centres not stated)
Gated current [1]: inactive
Response [2]: inactive

Compound: C[C@]12CC[C@H]3[C@@H](CC[C@H]4C[C@H](O)CC[C@@H]43)[C@@H]1CC[C@@H]2C#N
Gated current [3]: 38%
Response [4]: 372%
Gated current [5]: 15%

Compound: C[C@@H]1C2CC[C@@]3(C)C(CC[C@H]3C#N)C2CC[C@H]1CCO (some centres not stated)
Gated current [1]: inactive
Response [2]: inactive

EC50 [6]: 200 nM
Compound: CC(=O)[C@H]1CCC2C3CC[C@@H](CCO)CC3CC[C@@]21C (some centres not stated)

Compound: C[C@]12CC[C@@H](O)C[C@@H]1CC[C@@H]1[C@@H]2CC[C@]2(C)[C@@H](C#N)CC[C@@H]12
Gated current [3]: 49%
Response [4]: 443%
Gated current [5]: 22%

Compound: C[C@@H]1C2CC[C@@]3(C)C(CC[C@@H]3C#N)C2CC[C@H]1CCO (some centres not stated)
Gated current [1]: inactive
Response [7]: 244%
Response [2]: inactive

Compound: C[C@H]1C2CC[C@@]3(C)C(CC[C@@H]3C#N)C2CC[C@H]1CCO (some centres not stated)
Gated current [3]: 26%
Response [4]: 382%
Gated current [8]: inactive

Compound: C[C@]12CCC3C[C@H](CCO)CCC3C1CC[C@@H]2C#N (some centres not stated)
Gated current [1]: inactive
Response [4]: 255%

Compound: C[C@]12CC[C@H]3[C@@H](CC[C@H]4C[C@H](O)CC[C@@H]43)[C@@H]1CC[C@H]2C#N
Gated current [1]: inactive
Response [2]: inactive

Compound: CC1(C)C2CC[C@@]3(C)C(CC[C@H]3C#N)C2CC[C@H]1CCO (some centres not stated)
Gated current [1]: inactive
Response [2]: inactive

Compound: CC1(C)C2CC[C@@]3(C)C(CC[C@@H]3C#N)C2CC[C@H]1CCO (some centres not stated)
Gated current [1]: inactive
Response [4]: 220%

Compound: C[C@]12CC[C@@H](O)C[C@@H]1CC[C@@H]1[C@@H]2CC[C@]2(C)[C@H](C#N)CC[C@@H]12
Gated current [1]: inactive
Response [2]: inactive
